Laboratory results reported in ChEMBL document CHEMBL4699492, “Discovery of Novel Pyrazolo[3,4-b] Pyridine Derivatives with Dual Activities of Vascular Remodeling Inhibition and Vasodilation for the Treatment of Pulmonary Arterial Hypertension” (J Med Chem, 2020).
Active and inactive are the calls of the source. No cut-off for these calls is given here.

How the values were obtained:
Aorta [1] = test: Vasodilating activity in Sprague-Dawley rat aortic rings assessed as reduction in phenylephrine-induced contractions; format: functional, tissue-based
Outline: (§1)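 Thoracic aorta from male SD rats (250-280 g) anesthetized with chloral hydrate, cut into 4 mm rings. Rings held in Krebs-Henseleit at 37 °C gassed with 95% O2/5% CO2, under 2 g resting tension, equilibrated 60 min, and precontracted with 10^-7 M phenylephrine. Cumulative concentrations of 3×10^-9 to 10^-6 M (final) applied. Percent relaxation of the initial contraction taken at 1 µM, and EC50 derived.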

[2] = target: cGMP-specific 3',5'-cyclic phosphodiesterase (Homo sapiens) (UniProt O76074); test: Inhibition of PDE5A1 catalytic domain (535 to 860 residues) (unknown origin) expressed in Escherichia coli BL21 (DE3) at 100 nM using [3H]cGMP as substrate after 15 mins by liquid scintillation counting method relative to control
Outline: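 PDE reaction in 50 mM Tris-HCl pH 8.0 with 4 mM MnCl2 or 10 mM MgCl2 and 1 mM DTT, using 3H-cGMP substrate. Run 15 min at room temperature, stopped with 0.2 M ZnSO4, and product precipitated with 0.2 M Ba(OH)2. Radioactivity of the supernatant counted by liquid scintillation. Inhibition rate calculated, with sildenafil as reference.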

[3] = Protein binding in rat plasma; format: ADME, cell-free; conditions: read-out: PPB (converted)
Rattus norvegicus [4] = test: Inhibition of vascular remodeling activity in Sprague-Dawley rat model of hypoxia-induced pulmonary artery hypertension assessed as right ventricular systolic pressure at 10 mg/kg, po administered daily for 2 weeks by catheter method (reference value: 26.2 mmHg); format: functional
Rattus norvegicus [5] = test: Inhibition of vascular remodeling activity in Sprague-Dawley rat model of hypoxia-induced pulmonary artery hypertension assessed as reduction in Smad2 phosphorylation in lungs at 10 mg/kg, po administered daily for 2 weeks by Western blot analysis; format: functional, organism-based
Outline: (§2)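 Hypoxic PAH model in male SD rats (160-200 g) kept at 10% O2 for 4 weeks. Oral dosing at 10 mg/kg daily for 14 days, suspended in 0.5% CMC-Na; control and hypoxia groups received vehicle only. Lungs homogenized in RIPA with protease and phosphatase inhibitors. 30 µg protein run on 10% SDS-PAGE, then PVDF blotting, with β-actin as loading reference. Three independent runs.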

[6] = Antiproliferative activity against HPASMC measured after 48 hrs under hypoxic condition by CCK8 assay; format: functional, tissue-based; conditions: Homo sapiens, Pulmonary Artery Smooth Muscle Cells
Outline: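 HPASMCs were grown in high-glucose D-MEM with 20% FBS, and HLF1 in D-MEM/F-12 (1:1) with 10% FBS. Cells were seeded for exponential growth, then exposed to a range of compound concentrations for 48 h at 37 °C under hypoxia (1% O2, 5% CO2, 94% N2). CCK-8 was added for 4 h and absorbance read at 490 nm. IC50 came from dose-response curves averaged over three independent experiments.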

Aorta [7] = test: Vasodilating activity in Sprague-Dawley rat aortic rings assessed as reduction in phenylephrine-induced contractions at 1 uM relative to control; format: functional; outline: as §1
Rattus norvegicus [8] = test: Inhibition of vascular remodeling activity in Sprague-Dawley rat model of hypoxia-induced pulmonary artery hypertension assessed as reduction in pulmonary artery medial thickness at 10 mg/kg, po administered daily for 2 weeks by H and E staining based digital microscopic analysis; format: functional, organism-based
Outline: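 Hypoxia model in male SD rats (10% O2, 4 weeks) with oral dosing at 10 mg/kg daily for 14 days in 0.5% CMC-Na. Paraffin-embedded lung tissue was cut into 5 µm sections and stained with H&E. Pulmonary artery medial thickness was quantified, n = 5/group.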

[9] = target: T1, AMP-activated protein kinase, AMPK (Homo sapiens) (UniProt P54646+O43741+P54619+Q9UGJ0+Q9Y478+Q13131+Q9UGI9); test: Inhibition of AMPK in hypoxia-induced HPASMC assessed as reduction in cell migration measured after 24 hrs by wound healing assay; format: tissue-based; conditions: Pulmonary Artery Smooth Muscle Cells, dose microM 5-10, time 24.0 hrs
Outline: (§3)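 Wound-healing assay. 5 × 10^4 cells were seeded per well and grown 24 h to near confluence. The monolayer was scratched with a pipette tip and washed with PBS. Cells were then kept in 1% FBS medium with TGF-β (10 ng/mL) or under hypoxia (1% O2, 5% CO2, 94% N2), alone or with compound. Migration ran 24 h at 37 °C, imaged at 0 and 24 h. Mean ± SD from three independent experiments.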

[10] = Antiproliferative activity against HPASMC assessed as reduction in TGFbeta-induced cell proliferation measured after 48 hrs by CCK8 assay; format: functional, tissue-based; conditions: Homo sapiens, Pulmonary Artery Smooth Muscle Cells
Outline: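 HPASMCs grown in high-glucose D-MEM with 20% FBS and HLF1 in D-MEM/F-12 (1:1) with 10% FBS. Cells stimulated with TGF-β (10 ng/mL) at 37 °C, 5% CO2, then exposed to a concentration range for 48 h. CCK-8 added for 4 h and absorbance read at 490 nm. IC50 derived from the curves.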

Rattus norvegicus [11] = test: Inhibition of vascular remodeling activity in Sprague-Dawley rat model of hypoxia-induced pulmonary artery hypertension assessed as decrease in ratio of RV/tibial length at 10 mg/kg, po administered daily for 2 weeks; format: functional, organism-based
[12] = Effect on total AMPK level in lungs of Sprague-Dawley rat model of hypoxia-induced pulmonary artery hypertension at 10 mg/kg, po administered daily for 2 weeks by Western blot analysis; format: ADME, organism-based; conditions: in vivo, 336 h; outline: as §2
[13] = test system: Pulmonary Artery Smooth Muscle Cells; test: Stimulation of sGC in HPASMC assessed as increase in intracellular cGMP level measured after 1 hr in absence of PDE5 inhibitor IBMX and sGC inhibitor ODQ by cGMP-d2/europium cryptate reagent based HTRF assay; format: tissue-based; conditions: Homo sapiens, filed as activator
Outline: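 HPASMCs were suspended at 100,000 cells/mL in PBS with 0.2% BSA, with or without 10 µM ODQ. Compounds were added as a 6-point, 10-fold dilution series; the top 2× stock was 200 µM. Incubation was 1 h at room temperature, in triplicate. cGMP-d2 in lysis buffer and europium cryptate were then added for 1 h before HTRF reading. Three independent experiments.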

[14] = target: T1, AMP-activated protein kinase, AMPK (Homo sapiens); test: Inhibition of AMPK in hypoxia-induced HLF1 cells assessed as reduction in cell migration measured after 24 hrs by wound healing assay; format: cell-based; conditions: dose microM 5-10, time 24.0 hrs; outline: as §3
Rattus norvegicus [15] = test: Inhibition of vascular remodeling activity in Sprague-Dawley rat model of hypoxia-induced pulmonary artery hypertension assessed as weight ratio of right ventricle/left ventricle plus septum at 10 mg/kg, po administered daily for 2 weeks (reference value: 0.63); format: functional
Rattus norvegicus [16] = test: In vivo inhibition of AMPK in Sprague-Dawley rat model of hypoxia-induced pulmonary artery hypertension assessed as reduction in ACC phosphorylation in lungs at 10 mg/kg, po administered daily for 2 weeks by Western blot analysis; format: functional, organism-based; outline: as §2

EC50 (Aorta [1]): 0.29 µM
inhibition [2]: 4.3%
fraction unbound [3]: 0.007
inhibition [9]: Dose-dependent effect
inhibition [14]: Dose-dependent effect
Compound: Cc1ccccc1COc1nc2c(cc1-c1nc(N)cc(N)n1)c(C)nn2-c1ccccc1
Activity (Rattus norvegicus [4]): 22 mmHg
inhibition (Rattus norvegicus [5]): Active
IC50 [6]: 20.8 µM
Emax at 1 µM (Aorta [7]): 63.2%
inhibition (Rattus norvegicus [8]): Active
IC50 [10]: 17 µM
inhibition (Rattus norvegicus [11]): Active
Activity [12]: Non-Toxic
Activity [13]: Active
Ratio (Rattus norvegicus [15]): 0.38
inhibition (Rattus norvegicus [16]): Active
